The text below walks through data of ChEMBL document CHEMBL4699644, “Discovery of a potent dual inhibitor of wild-type and mutant respiratory syncytial virus fusion proteins through the modulation of atropisomer interconversion properties” (Bioorg Med Chem, 2020).

The subject of one data set is CYP3A. Description: Inhibition of human liver microsomes CYP3A at 10 uM using testosterone as substrate in presence of NADPH preincubated for 30 mins followed by substrate addition and measured after 10 mins by LC/MS analysis. The class given is ADME, Microsome. The settings on record: probe testosterone, time 40 min. The essentials: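 Compound preincubated 0 or 30 min at 37 °C with human liver microsomes (0.5 mg protein/mL) in sodium–potassium phosphate buffer pH 7.4 with NADPH-regenerating system. Then diluted 10-fold into secondary buffer with testosterone 250 μM plus NADPH-regenerating system and incubated 10 min. Stopped with acetonitrile containing internal standard, centrifuged, LC-MS/MS. Value is the difference in % inhibition between 0- and 30-min preincubation.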
On the technique in general: Liver microsomes are vesicles of endoplasmic reticulum, rich in cytochrome P450 enzymes.

The nature of data set [1]: Protein binding in mouse plasma at 1 ug/ml incubated for 4 hrs by LC-MS analysis. The class given is ADME, cell-free. As to conditions: at 1 µg/mL, read-out: PPB (converted). In outline: (§1)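 Equilibrium dialysis with 12–14 kDa cutoff membrane. Compound dissolved in DMSO and spiked into blank plasma at 1 μg/mL final. Plasma dialysed against phosphate buffer pH 7.4 at 37 °C, 5% CO2, 4 h. Compound in plasma and buffer measured by LC-MS/MS and % bound calculated.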

Data set [2] in a line: Protein binding in human plasma at 1 ug/ml incubated for 4 hrs by LC-MS analysis. As to conditions: at 1 µg/mL, read-out: PPB (converted). Type of data set: ADME, cell-free. In outline:
as §1

The nature of data set [3]: Permeability of compound incubated for 4 hrs by PAMPA assay. The settings on record: read-out: permeability. Type of data set: ADME. In outline: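 Artificial membrane permeation run 4 h at room temperature and quantified by UV plate reader. Apparent permeability calculated at pH 6.2.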

In general, inhibition refers to the relative decrease from the control value, in per cent. With `CN1CCNC(=O)COc2ccc(Cl)cc2C(=O)N2CCCC[C@H]2c2cc3nc([C@H]4C[C@H](O)C4)cc1n3n2`, the inhibition at 10 min, 10 µM in the data set on CYP3A was -1.4%. For the same compound, the fraction unbound at 4 h, 1 ug/ml was 0.145 in data set [1] and 0.093 in data set [2].

As to `CN1CCNC(=O)COc2ccc(F)cc2C(=O)N2CCCC[C@H]2c2cc3nc(N4CC(N)C4)cc1n3n2`, in data set [3], the Papp at 4 h was 3.3 ×10⁻⁶ cm/s.

Regarding `CN1CCNC(=O)COc2ccc(F)cc2C(=O)N2CCCC[C@H]2c2cc3nc([C@H]4C[C@H](O)C4)cc1n3n2`, in the data set on CYP3A, the inhibition at 10 min, 10 µM was found to be 0.4%. Besides, the Papp at 4 h in data set [3] came to 27 ×10⁻⁶ cm/s.

Take `CN1CCNC(=O)COc2ccc(F)cc2C(=O)N2CCCC[C@H]2c2cc3nc(N4CC(O)C4)cc1n3n2`: the Papp at 4 h in data set [3] was 8 ×10⁻⁶ cm/s.

As to `CN1CCNC(=O)COc2ccc(Cl)cc2C(=O)N2CCCCC2c2cc3nc(N4CCC4)cc1n3n2` (stereo unspecified), the inhibition at 10 min, 10 µM in the data set with CYP3A was -2.9%.

Consider `CN1CCNC(=O)COc2ccc(F)cc2C(=O)N2CCCC[C@H]2c2cc3nc(N4CCC4)cc1n3n2`, for which the inhibition at 10 min, 10 µM in the data set on CYP3A was -4.7%. In addition, the results for the fraction unbound at 4 h, 1 ug/ml in data set [1] and in data set [2] were 0.02 and 0.13, respectively. Further, the Papp at 4 h in data set [3] stood at 80 ×10⁻⁶ cm/s.

Regarding `CN1CCNC(=O)COc2ccc(F)cc2C(=O)N2CCCC[C@H]2c2cc3nc([C@H]4C[C@@H](O)C4)cc1n3n2`, the Papp at 4 h in data set [3] was found to be 28 ×10⁻⁶ cm/s.

On to `Cc1ccc2c(c1)C(=O)N1CCCCC1c1cc3nc(N4CCC4)cc(n3n1)N(C)CCNC(=O)CO2` (stereo unspecified), for which, in the data set on CYP3A, the inhibition at 10 min, 10 µM is 60.1%. Moreover, the fraction unbound at 4 h, 1 ug/ml was 0.031 in data set [1] and 0.064 in data set [2].

On to `CNC1CN(c2cc3n4nc(cc4n2)[C@@H]2CCCCN2C(=O)c2cc(F)ccc2OCC(=O)NCCN3C)C1`, for which the Papp at 4 h in data set [3] came out at 5.9 ×10⁻⁶ cm/s.

Turning to `Cc1ccc2c(c1)C(=O)N1CCCC[C@H]1c1cc3nc([C@H]4C[C@H](O)C4)cc(n3n1)N(C)CCNC(=O)CO2`, the inhibition at 10 min, 10 µM with CYP3A stood at 57%. The values for the fraction unbound at 4 h, 1 ug/ml in data set [1] and in data set [2] were 0.222 and 0.112, respectively.

Regarding `CN1CCNC(=O)COc2ccc(F)cc2C(=O)N2CCCC[C@H]2c2cc3nc(N4CC[C@H](N)C4)cc1n3n2`, the Papp at 4 h in data set [3] is 0.3 ×10⁻⁶ cm/s.
